Data reported in ChEMBL document CHEMBL1671655, “Anidulafungin is fungicidal and exerts a variety of postantifungal effects against Candida albicans, C. glabrata, C. parapsilosis, and C. krusei isolates” (2009).
≈ marks a conversion by molar mass, not a printed value. Calls of active or inactive are those of the source. The rule behind the calls is not given here. Starred links: 1 amine or outer side, 2 acyl side, 3 side chain; linkers in the order of their positions; H or OH if unused. Positions of bridges follow the written chain, without caps; N, C: chain ends. Non-standard residues stand in square brackets, D forms with d. Residues, ends and D or L forms follow the SMILES beside them. *: point of attachment. pTerphenylCO(4''-OnC5H11) = CCCCCOc1ccc(-c2ccc(-c3ccc(C(=O)*)cc3)cc2)cc1; Orn(4R-OH,5R-OH) = O=C([C@H](C[C@@H](O)[C@@H](O)N[*:3])N[*:1])[*:2]; hTyr(3S-OH,4S-OH) = N[C@H](C(=O)O)[C@H](O)[C@@H](O)c1ccc(O)cc1; Pro(3S-OH,4S-Me) = C[C@H]1CN[C@H](C(=O)O)[C@H]1O; Hyp = O=C(O)[C@@H]1C[C@@H](O)CN1

What was measured:
Candida parapsilosis [1] = test: Fungicidal activity against Candida parapsilosis isolate 1 assessed as log reduction in bacterial count at 4 times MIC after drug exposure for 1 hr followed by washout measured after 48 hrs in the absence of drug by PAFE study; type: functional; conditions: Lodderomyces parapsilosis
Outline: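 Inoculum about 1 x 10^5 to 5 x 10^5 CFU/ml in RPMI 1640 (MOPS, pH 7.0) with drug, shaken at 35°C for 1 h. Cells were then washed and centrifuged at 1,400 x g for 10 min (3 cycles) and resuspended in warm drug-free RPMI. Samples plated on SDA at 0, 2, 4, 8, 12, 24 and 48 h; CFU counted after 48 h at 35°C. Run twice per isolate; means.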

Candida albicans [2] = test: Fungicidal activity against Candida albicans isolate 2 assessed as log reduction in bacterial count at 4 times MIC after drug exposure for 1 hr followed by washout measured after 48 hrs in the absence of drug by PAFE study; type: functional
Outline: (§1)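 Starting inoculum ~1 x 10^5 to 5 x 10^5 CFU/ml in MOPS-buffered RPMI 1640 (pH 7.0) with drug at multiples of the CLSI M27-A3 MIC. After 1 h at 35°C, cells washed and centrifuged three times at 1,400 x g for 10 min, then resuspended in warm drug-free RPMI. Shaken at 35°C and plated on SDA at 0–48 h; CFU counted after 48 h. Run twice per isolate; means.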

Pichia kudriavzevii [3] = test: Increase in susceptibility to calcofluor white in Candida krusei isolate ATCC 6258 assessed as cell wall damage at 4 times MIC after 1 hr relative to control; type: functional, organism-based
Outline: (§2)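 Cells recovered 8 h after a 1-h drug exposure were grown to exponential phase in YPD with 1% glucose and adjusted to OD599 0.1. Undiluted and 10-fold serially diluted cultures were spotted onto YPD plates containing calcofluor white, then incubated at 30°C for 72 h. Growth compared with no-drug control cells; triplicate.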

Candida albicans [4] = test: Increase in susceptibility to SDS in Candida albicans isolate 1 assessed as cell wall damage at MIC after 1 hr relative to control; type: functional, organism-based
Outline: (§3)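 Cells recovered 8 h after a 1-h drug exposure were grown in YPD with 1% glucose to exponential phase and adjusted to OD599 0.1. Undiluted culture and 10-fold serial dilutions were spotted onto YPD plates containing SDS (0.01 to 0.04%), then incubated 72 h at 30°C. Growth compared with unexposed control cells; triplicate.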

Candida parapsilosis [5] = test: Increase in susceptibility to SDS in Candida parapsilosis isolate 1 assessed as cell wall damage at 4 times MIC after 1 hr relative to control; type: functional, organism-based; outline: as §3
Nakaseomyces glabratus [6] = test: Increase in susceptibility to calcofluor white in Candida glabrata isolate 3 assessed as cell wall damage at MIC after 1 hr relative to control; type: functional, organism-based; outline: as §2
Candida albicans [7] = test: Fungicidal activity against Candida albicans isolate 2 assessed as log reduction in bacterial count at 16 times MIC after 48 hrs by time-kill analysis; type: functional; conditions: isolate 2, 48 h
Outline: (§4)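 Isolates subcultured twice on SDA, suspended to 0.5 McFarland, giving ~1 x 10^5 to 5 x 10^5 CFU/ml in MOPS-buffered RPMI 1640 (pH 7.0) with or without drug at multiples of MIC (MIC by CLSI M27-A3). Tubes shaken at 35°C with continuous drug. Sampled at 0–48 h, diluted 10-fold and plated on SDA; CFU counted after 48 h at 35°C. Run twice per isolate; means.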

Candida albicans [8] = test: Fungicidal activity against Candida albicans ATCC 90028 assessed as log reduction in bacterial count at 4 times MIC after drug exposure for 1 hr followed by washout measured after 48 hrs in the absence of drug by PAFE study; type: functional; outline: as §1
Candida parapsilosis [9] = test: Antifungal activity against Candida parapsilosis by NCCLS M27A broth microdilution method; type: functional; conditions: Lodderomyces parapsilosis
Candida albicans [10] = test: Fungicidal activity against Candida albicans isolate 2 assessed as log reduction in bacterial count at MIC after drug exposure for 1 hr followed by washout measured after 48 hrs in the absence of drug by PAFE study; type: functional; outline: as §1
Candida parapsilosis [11] = test: Antifungal activity against Candida parapsilosis isolate A assessed as time period for bacterial growth inhibition at 16 times MIC after 1 hr drug exposure; type: functional
Outline: (§5)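 Inoculum of about 1 x 10^5 to 5 x 10^5 CFU/ml in MOPS-buffered RPMI (pH 7.0), shaken at 35°C and exposed to drug for 1 h. Cells then washed and centrifuged three times and resuspended in drug-free warm RPMI. Samples plated on SDA at 0, 2, 4, 8, 12, 24 and 48 h, with CFU counted after 48 h at 35°C. Run twice per isolate; values are means.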

Candida albicans [12] = test: Increase in susceptibility to calcofluor white in Candida albicans ATCC 90028 assessed as cell wall damage at 4 times MIC after 1 hr relative to control; type: functional, organism-based; outline: as §2
Candida parapsilosis [13] = test: Antifungal activity against Candida parapsilosis isolate 1 by CLSI M27-A3 broth microdilution method; type: functional; conditions: Lodderomyces parapsilosis
Outline: (§6)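 CLSI M27-A3 broth microdilution in RPMI 1640 buffered to pH 7.0 with MOPS. Starting inoculum 0.5 x 10^3 to 2.5 x 10^3 cells/ml, incubated at 35°C. MIC read as the lowest concentration giving >50% growth reduction versus control. Each isolate tested on at least three occasions.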

Candida parapsilosis [14] = test: Fungicidal activity against Candida parapsilosis isolate 1 assessed as log reduction in bacterial count at MIC after 48 hrs by time-kill analysis; type: functional; conditions: Lodderomyces parapsilosis, isolate 1, 48 h
Outline: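 Isolates subcultured twice on SDA, then suspended to 0.5 McFarland and diluted into RPMI 1640 (MOPS, pH 7.0) with or without anidulafungin, giving about 1 x 10^5 to 5 x 10^5 CFU/ml. Tubes were shaken at 35°C. Samples were taken at 0, 2, 4, 8, 12, 24 and 48 h, serially diluted 10-fold, plated on SDA, and CFU counted after 48 h at 35°C. Each isolate was run twice; mean values.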

Candida albicans [15] = test: Increase in susceptibility to calcofluor white in Candida albicans ATCC 90028 assessed as cell wall damage at 16 times MIC after 1 hr relative to control; type: functional, organism-based; outline: as §2
Nakaseomyces glabratus [16] = test: Fungicidal activity against Candida glabrata isolate 1 assessed as log reduction in bacterial count at 16 times MIC after drug exposure for 1 hr followed by washout measured after 48 hrs in the absence of drug by PAFE study; type: functional; outline: as §1
Nakaseomyces glabratus [17] = test: Antifungal activity against Candida glabrata isolate 1 coincubated with mouse J774 macrophages assessed as macrophage induced bacterial cell killing at 4 times MIC (reference value: 12 +/- 10 %); type: functional
Nakaseomyces glabratus [18] = test: Increase in susceptibility to SDS in Candida glabrata isolate 3 assessed as cell wall damage at 4 times MIC after 1 hr relative to control; type: functional, organism-based; outline: as §3
Candida albicans [19] = test: Antifungal activity against Candida albicans isolate 2 by CLSI M27-A3 broth microdilution method; type: functional; outline: as §6
Candida albicans [20] = test: Fungicidal activity against Candida albicans isolate 1 assessed as log reduction in bacterial count at MIC after 48 hrs by time-kill analysis; type: functional; conditions: isolate 1, 48 h; outline: as §4
Pichia kudriavzevii [21] = test: Antifungal activity against Candida krusei by NCCLS M27A broth microdilution method; type: functional
Nakaseomyces glabratus [22] = test: Antifungal activity against Candida glabrata isolate 1 by CLSI M27-A3 broth microdilution method; type: functional; outline: as §6
Candida parapsilosis [23] = test: Antifungal activity against Candida parapsilosis assessed as time period for bacterial regrowth inhibition after 1 hr drug exposure; type: functional
Candida albicans [24] = test: Antifungal activity against Candida albicans ATCC 90028 assessed as time period for bacterial growth inhibition at 4 times MIC after 1 hr drug exposure; type: functional; outline: as §5

For `CCCCCOc1ccc(-c2ccc(-c3ccc(C(=O)N[C@H]4C[C@@H](O)[C@@H](O)NC(=O)[C@@H]5[C@@H](O)[C@@H](C)CN5C(=O)[C@H]([C@@H](C)O)NC(=O)[C@H]([C@H](O)[C@@H](O)c5ccc(O)cc5)NC(=O)[C@@H]5C[C@@H](O)CN5C(=O)[C@H]([C@@H](C)O)NC4=O)cc3)cc2)cc1` [ANIDULAFUNGIN] ({pTerphenylCO(4''-OnC5H11)}-[Orn(4R-OH,5R-OH)]T[Hyp][hTyr(3S-OH,4S-OH)]T[Pro(3S-OH,4S-Me)]; lactam 1-C), the log reduction (Candida parapsilosis [1]) was 2.46, the log reduction (Candida albicans [2]) was 1.24 and the Activity (Pichia kudriavzevii [3]) was “Active”. The Activity (Candida albicans [4]) was “Active”, the Activity (Candida parapsilosis [5]) was “Active” and the Activity (Nakaseomyces glabratus [6]) was “Active”. The log reduction (Candida albicans [7]) was 2.86 log CFU/ml, the log reduction (Candida albicans [8]) was 1.89 and the MIC90 (Candida parapsilosis [9]) was 2 µg/mL (≈ 1.75 µM). For the same compound, the log reduction (Candida albicans [10]) was 0.86, the Time (Candida parapsilosis [11]) was 8 h and the Activity (Candida albicans [12]) was “Active”. The MIC (Candida parapsilosis [13]) was 2 µg/mL (≈ 1.75 µM), the log reduction (Candida parapsilosis [14]) was 1.65 log CFU/ml and the Activity (Candida albicans [15]) was “Active”. For the same compound, the log reduction (Nakaseomyces glabratus [16]) was 3.36, the “inhibition (INH)” value (Nakaseomyces glabratus [17]) was 33% and the Activity (Nakaseomyces glabratus [18]) was “Active”. It also gave an MIC (Candida albicans [19]) of 0.03 µg/mL (≈ 0.0263 µM), a log reduction (Candida albicans [20]) of 1.15 log CFU/ml and an MIC90 (Pichia kudriavzevii [21]) of 0.06 µg/mL (≈ 0.0526 µM). For the same compound, the MIC (Nakaseomyces glabratus [22]) was 0.06 µg/mL (≈ 0.0526 µM), the Time (Candida parapsilosis [23]) was “>=12 hr” and the Time (Candida albicans [24]) was 8 h.
